Test results published in ChEMBL document CHEMBL1149369, “Isolation, structure elucidation, total synthesis, and evaluation of new natural and synthetic ceramides on human SK-MEL-1 melanoma cells” (J Med Chem, 2006).
Active and inactive are the calls of the source. No cut-off for these calls is given here.

Key:
Format in all cases: functional, cell-based
[1] = tested on: SK-MEL-1; assay: Apoptotic activity in human SK-MEL-1 cells measured as induction of poly ADP-ribose polymerase cleavage by Western blot analysis
Summary of the method: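 SK-MEL-1 cells exposed 12 h to 10 µM or 30 µM ceramides; untreated controls. Cells pelleted, washed in ice-cold PBS, lysed; SDS-PAGE and immunoblot with anti-PARP antibody that also detects the 85 kDa cleavage fragment.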

[2] = tested on: SK-MEL-1; assay: Apoptotic activity in human SK-MEL-1 cells measured as procaspase 9 cleavage by Western blot analysis
Summary of the method: (§1)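 Western blot for procaspase-8 and -9 in SK-MEL-1 cells cultured with 10 µM or 30 µM ceramides and harvested at 12 h.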

[3] = tested on: SK-MEL-1; assay: Antiproliferative activity against human SK-MEL-1 cells by MTT assay
Summary of the method: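 SK-MEL-1 in RPMI 1640 + 10% heat-inactivated FBS, 37 °C, 5% CO2; resuspended in fresh medium 24 h before treatment. 1 × 10^4 exponentially growing cells exposed 72 h at 37 °C to graded concentrations (10 mM ethanol/dodecane 49:1 stocks; final solvent ≤0.5%, vehicle controls). MTT; OD 570 nm vs control; IC50 by curve fitting; two independent experiments, triplicate determinations.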

[4] = tested on: SK-MEL-1; assay: Apoptotic activity in human SK-MEL-1 cells measured as procaspase 8 cleavage by Western blot analysis; summary of the method: as §1
[5] = tested on: SK-MEL-1; assay: Apoptotic activity in human SK-MEL-1 cells measured as induction of DNA fragmentation
Summary of the method: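 SK-MEL-1 cells incubated 6 h or 12 h with 10-30 µM ceramides or untreated. 4 × 10^5 cells lysed in 50 mM Tris-HCl pH 8.0, 10 mM EDTA, 0.5% SDS, RNase A (37 °C, 1 h), then proteinase K (50 °C, 2 h). Phenol-chloroform-isoamyl alcohol extraction; 2% agarose gel in TAE at 40 V, 4 h; ethidium bromide staining, UV visualisation of ladders.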

| Structure (SMILES) | IC50 [3] [µM] | Activity [1] | Activity [2] | Activity [4] | Activity [5] |
| --- | --- | --- | --- | --- | --- |
| CCCCCCCCCCCCCCCCCC[C@@H](OC(C)=O)[C@@H](OC(C)=O)[C@H](COC(C)=O)NC(=O)[C@@H](OC(C)=O)[C@H](CCCCCCCCCCCCCCCCC)OC(C)=O | 10.2 | Active | Active | Active | Dose-dependent effect |
| CCCCCCCCCCCCCCCCCC[C@@H](OC(C)=O)C(=O)N[C@@H](COC(C)=O)[C@H](OC(C)=O)[C@@H](CCCCCCCCCCCCCCCCCC)OC(C)=O | 7.7 | Active | Active | Active | Dose-dependent effect |
| CCCCCCCCCCCCCCCCCC[C@@H](OC(C)=O)[C@@H](OC(C)=O)[C@H](COC(C)=O)NC(=O)[C@H](OC(C)=O)[C@@H](CCCCCCCCCCCCCCCCC)OC(C)=O | 5.6 | Active | Active | Active | Dose-dependent effect |

The next lines start with results.

| IC50 [3] [µM] | Structure (SMILES) | Activity [1] | Activity [2] | Activity [4] | Activity [5] |
| --- | --- | --- | --- | --- | --- |
| 3.9 | CCCCCCCCCCCCCCCCCC[C@@H](OC(C)=O)[C@@H](OC(C)=O)[C@H](COC(C)=O)NC(=O)[C@@H](OC(C)=O)[C@@H](CCCCCCCCCCCCCCCCC)OC(C)=O | Active | Active | Active | Dose-dependent effect |
| 7.1 | CCCCCCCCCCCCCCCCCC[C@@H](OC(C)=O)[C@@H](OC(C)=O)[C@H](COC(C)=O)NC(=O)[C@H](OC(C)=O)[C@H](CCCCCCCCCCCCCCCCC)OC(C)=O | Active | Active | Active | Dose-dependent effect |
